From ChEMBL document CHEMBL1145396, “High-throughput synthesis and screening of cyclic peptide antibiotics” (J Med Chem, 2007)
Values after ≈ are worked out from the molar mass of the structure shown. Active and inactive are the calls of the source. The calls are words filed in the database; no cut-off is given here. Square brackets hold non-standard residues; d marks the D form. Peptide text beside a SMILES is read from it. Orn = NCCC[C@H](N)C(=O)O

What was measured:
[1] = test system: Staphylococcus epidermidis; experiment: Antimicrobial activity against Staphylococcus epidermidis at 32 ug/mL; type: functional, organism-based
[2] = Toxicity assessed as hemolytic activity in human RBC; type: cell-based; conditions: erythrocyte
Outline: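 Peptide stocks were serially diluted 2-fold in water, then mixed with fresh human erythrocytes diluted 100-fold in PBS pH 7.4. Incubated overnight at room temperature and inspected visually for lysis. MHC was taken as the lowest concentration lysing half of the cells.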

Enterococcus faecalis [3] = experiment: Antimicrobial activity against Enterococcus faecalis at 32 ug/mL; type: functional, organism-based
Escherichia coli [4] = experiment: Antimicrobial activity against Escherichia coli at 32 ug/mL; type: functional, organism-based
Bacillus subtilis [5] = experiment: Antimicrobial activity against Bacillus subtilis at 32 ug/mL; type: functional
[6] = Ratio of MHC for human RBC to MIC for Bacillus subtilis; type: functional
Bacillus subtilis [7] = experiment: Antimicrobial activity against Bacillus subtilis; type: functional
Outline: (§1)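 Microtiter broth assay. Peptide stock in 30% DMSO/water, neutralized with sodium phosphate pH 7.0, added to a 1000-fold diluted overnight bacterial culture (1:5 into final volume). Incubated 7 h at 37 °C. Growth scored visually.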

Escherichia coli [8] = experiment: Antimicrobial activity against Escherichia coli; type: functional; outline: as §1
Enterococcus faecalis [9] = experiment: Antimicrobial activity against Enterococcus faecalis; type: functional; outline: as §1
[10] = test system: Staphylococcus epidermidis; experiment: Antimicrobial activity against Staphylococcus epidermidis; type: functional; outline: as §1

| MIC (Bacillus subtilis [5]) [µg/mL] | MIC (Bacillus subtilis [7]) [µg/mL] | MIC (Escherichia coli [8]) [µg/mL] | MIC (Enterococcus faecalis [9]) [µg/mL] | MIC [10] [µg/mL] | Compound | Activity [1] | Activity [2] [µg/mL] | Activity (Enterococcus faecalis [3]) | Activity (Escherichia coli [4]) | Ratio [6] | Activity (Bacillus subtilis [5]) |
| --- | --- | --- | --- | --- | --- | --- | --- | --- | --- | --- | --- |
| 0.5 (≈ 0.4 µM) |  |  |  |  | CCCNC(=O)C[C@H]1NC(=O)[C@@H](CCCNC(=N)N)NC(=O)[C@H](Cc2ccccc2)NC(=O)[C@@H]2CCCN2C(=O)[C@@H](Cc2ccccc2)NC(=O)[C@@H]2CCCN2C(=O)[C@H](CCCN)NC(=O)[C@H](C(C)C)NC(=O)[C@H](Cc2ccc(O)cc2)NC(=O)[C@@H](C)NC1=O | inactive | 514 | inactive | inactive | 1024 |  |
|  | 1 (≈ 0.787 µM) | 8 (≈ 6.3 µM) | 1 (≈ 0.787 µM) | 1 (≈ 0.787 µM) | CC(C)C[C@@H]1NC(=O)[C@H](CCCN)NC(=O)[C@H](C(C)C)NC(=O)[C@H](Cc2ccc(O)cc2)NC(=O)[C@H](CCC(N)=O)NC(=O)[C@H](CC(N)=O)NC(=O)[C@@H](Cc2ccccc2)NC(=O)[C@H](Cc2ccccc2)NC(=O)[C@@H]2CCCN2C(=O)[C@@H](Cc2ccccc2)NC1=O [TYROCIDINE A] (cyclo(F[dF]NQYV[Orn]L[dF]P)) |  | 2 |  |  | 2 |  |
|  | 8 (≈ 6.12 µM) | 32 (≈ 24.5 µM) |  |  | CCCNC(=O)C[C@@H]1NC(=O)[C@@H](CCCNC(=N)N)NC(=O)[C@H](Cc2ccccc2)NC(=O)[C@@H]2CCCN2C(=O)[C@@H](Cc2ccccc2)NC(=O)[C@@H](CC(N)=O)NC(=O)[C@H](CCCN)NC(=O)[C@H](C(C)C)NC(=O)[C@H](Cc2ccc(O)cc2)NC(=O)[C@@H](CC(C)C)NC1=O |  |  |  |  |  |  |
|  | 4 (≈ 2.98 µM) | 32 (≈ 23.8 µM) | 16 (≈ 11.9 µM) | 4 (≈ 2.98 µM) | CCCNC(=O)C[C@@H]1NC(=O)[C@@H](CCCCN)NC(=O)[C@H](Cc2ccccc2)NC(=O)[C@@H]2CCCN2C(=O)[C@@H](Cc2ccccc2)NC(=O)[C@H](Cc2ccc(O)cc2)NC(=O)[C@H](CCCN)NC(=O)[C@H](C(C)C)NC(=O)[C@H](Cc2ccc(O)cc2)NC(=O)[C@H](CCCCN)NC1=O |  | 128 |  |  | 32 |  |
|  | > 32 | 32 (≈ 24.3 µM) |  |  | CCCNC(=O)C[C@@H]1NC(=O)[C@@H](CCCCN)NC(=O)[C@H](Cc2ccccc2)NC(=O)[C@@H]2CCCN2C(=O)[C@@H](Cc2ccccc2)NC(=O)[C@@H]2CCCN2C(=O)[C@H](CCCN)NC(=O)[C@H](C(C)C)NC(=O)[C@H](Cc2ccc(O)cc2)NC(=O)[C@H](Cc2ccc(F)cc2)NC1=O | inactive |  | inactive | inactive |  | inactive |
|  | 1 (≈ 0.713 µM) | 8 (≈ 5.71 µM) | 8 (≈ 5.71 µM) | 4 (≈ 2.85 µM) | CCCNC(=O)C[C@@H]1NC(=O)[C@@H](CCCNC(=N)N)NC(=O)[C@H](Cc2ccccc2)NC(=O)[C@@H]2CCCN2C(=O)[C@@H](Cc2ccccc2)NC(=O)[C@H](Cc2ccc(F)cc2)NC(=O)[C@H](CCCN)NC(=O)[C@H](C(C)C)NC(=O)[C@H](Cc2ccc(O)cc2)NC(=O)[C@H](CCCNC(=N)N)NC1=O |  | 8 |  |  | 4 |  |
|  |  |  |  |  | CCCNC(=O)C[C@@H]1NC(=O)[C@@H](CCCNC(=N)N)NC(=O)[C@H](Cc2ccccc2)NC(=O)[C@@H]2CCCN2C(=O)[C@@H](Cc2ccccc2)NC(=O)[C@H](Cc2ccc(F)cc2)NC(=O)[C@H](CCCN)NC(=O)[C@H](C(C)C)NC(=O)[C@H](Cc2ccc(O)cc2)NC(=O)CNC1=O [listing 1 of 2 here] |  | 16 |  |  |  |  |
|  | 1 (≈ 0.768 µM) | 4 (≈ 3.07 µM) | 2 (≈ 1.54 µM) | 1 (≈ 0.768 µM) | CCCNC(=O)C[C@@H]1NC(=O)[C@@H](CCCNC(=N)N)NC(=O)[C@H](Cc2ccccc2)NC(=O)[C@@H]2CCCN2C(=O)[C@@H](Cc2ccccc2)NC(=O)[C@H](Cc2ccc(F)cc2)NC(=O)[C@H](CCCN)NC(=O)[C@H](C(C)C)NC(=O)[C@H](Cc2ccc(O)cc2)NC(=O)CNC1=O [listing 2 of 2 here] |  |  |  |  |  |  |
|  | 2 (≈ 1.5 µM) | 16 (≈ 12 µM) | 8 (≈ 6 µM) | 2 (≈ 1.5 µM) | CCCNC(=O)C[C@@H]1NC(=O)[C@@H](CCCNC(=N)N)NC(=O)[C@H](Cc2ccccc2)NC(=O)[C@@H]2CCCN2C(=O)[C@@H](Cc2ccccc2)NC(=O)[C@H](Cc2ccc(F)cc2)NC(=O)[C@H](CCCN)NC(=O)[C@H](C(C)C)NC(=O)[C@H](Cc2ccc(O)cc2)NC(=O)[C@H](CO)NC1=O |  | 16 |  |  | 8 |  |
|  | 2 (≈ 1.49 µM) | 16 (≈ 11.9 µM) | 16 (≈ 11.9 µM) | 4 (≈ 2.98 µM) | CCCNC(=O)C[C@H]1NC(=O)[C@@H](CCCCN)NC(=O)[C@H](Cc2ccccc2)NC(=O)[C@@H]2CCCN2C(=O)[C@@H](Cc2ccccc2)NC(=O)[C@H](Cc2ccc(O)cc2)NC(=O)[C@H](CCCN)NC(=O)[C@H](C(C)C)NC(=O)[C@H](Cc2ccc(O)cc2)NC(=O)[C@H](CCCCN)NC1=O |  | 64 |  |  | 32 |  |
|  | 8 (≈ 6.05 µM) | 32 (≈ 24.2 µM) | 16 (≈ 12.1 µM) | 8 (≈ 6.05 µM) | CCCNC(=O)C[C@@H]1NC(=O)[C@@H](CCCNC(=N)N)NC(=O)[C@H](Cc2ccccc2)NC(=O)[C@@H]2CCCN2C(=O)[C@@H](Cc2ccccc2)NC(=O)[C@@H](CC(C)C)NC(=O)[C@H](CCCN)NC(=O)[C@H](C(C)C)NC(=O)[C@H](Cc2ccc(O)cc2)NC(=O)[C@H](CCCCN)NC1=O |  | 128 |  |  | 16 |  |
|  | > 32 | 32 (≈ 25.6 µM) |  |  | CCCNC(=O)C[C@@H]1NC(=O)[C@@H](CCCNC(=N)N)NC(=O)[C@H](Cc2ccccc2)NC(=O)[C@@H]2CCCN2C(=O)[C@@H](Cc2ccccc2)NC(=O)[C@@H]2CCCN2C(=O)[C@H](CCCN)NC(=O)[C@H](C(C)C)NC(=O)[C@H](Cc2ccc(O)cc2)NC(=O)[C@@H](C)NC1=O | inactive |  | inactive | inactive |  | inactive |
|  |  |  |  |  | CCCNC(=O)C[C@H]1NC(=O)[C@@H](CCCNC(=N)N)NC(=O)[C@H](Cc2ccccc2)NC(=O)[C@@H]2CCCN2C(=O)[C@@H](Cc2ccccc2)NC(=O)[C@H](Cc2ccc(F)cc2)NC(=O)[C@H](CCCN)NC(=O)[C@H](C(C)C)NC(=O)[C@H](Cc2ccc(O)cc2)NC(=O)CNC1=O |  |  |  |  | 8 |  |
|  | 4 (≈ 3.04 µM) | 32 (≈ 24.3 µM) | 8 (≈ 6.09 µM) | 32 (≈ 24.3 µM) | CCCNC(=O)C[C@H]1NC(=O)[C@@H](CCCCN)NC(=O)[C@H](Cc2ccccc2)NC(=O)[C@@H]2CCCN2C(=O)[C@@H](Cc2ccccc2)NC(=O)[C@@H]2CCCN2C(=O)[C@H](CCCN)NC(=O)[C@H](C(C)C)NC(=O)[C@H](Cc2ccc(O)cc2)NC(=O)[C@H](Cc2ccc(F)cc2)NC1=O |  | 128 |  |  | 32 |  |
|  | 32 (≈ 24.8 µM) | 32 (≈ 24.8 µM) |  |  | CCCNC(=O)C[C@@H]1NC(=O)[C@@H](Cc2ccccc2)NC(=O)[C@H](Cc2ccccc2)NC(=O)[C@@H]2CCCN2C(=O)[C@@H](Cc2ccccc2)NC(=O)CN(C)C(=O)[C@H](CCCN)NC(=O)[C@H](C(C)C)NC(=O)[C@H](Cc2ccc(O)cc2)NC(=O)[C@@H](Cc2ccccc2)NC1=O |  |  |  |  |  |  |
|  | 8 (≈ 6.37 µM) |  | 32 (≈ 25.5 µM) | 16 (≈ 12.7 µM) | CCCNC(=O)C[C@@H]1NC(=O)[C@@H](Cc2ccccc2)NC(=O)[C@H](Cc2ccccc2)NC(=O)[C@@H]2CCCN2C(=O)[C@@H](Cc2ccccc2)NC(=O)CNC(=O)[C@H](CCCN)NC(=O)[C@H](C(C)C)NC(=O)[C@H](Cc2ccc(O)cc2)NC(=O)[C@H](CCCCN)NC1=O |  | 64 |  | inactive | 8 |  |
